Values after ≈ are worked out from the molar mass of the structure shown.
What was measured:
Staphylococcus aureus [1] = experiment: Antimicrobial activity against Staphylococcus aureus MRSA08-12 in peritonitis mouse model assessed as mortality of host at 10 mg/kg, iv as single dose relative to control; format: functional
Outline: (§1)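 Outbred KM mice (20–25 g) infected i.p. with a 90–100% lethal dose (5 × 10^7 CFU/mL) in 0.5 mL brain heart infusion broth with 5% mucin. Single i.v. dose of 1.25–20 mg/kg in 20% DMSO, 0.1 mL. Ten mice per dose; daily monitoring for 14 days; ED50 from cumulative mortality by Bliss's method.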

Staphylococcus aureus [2] = experiment: Antimicrobial activity against Staphylococcus aureus MRSA08-12 in peritonitis mouse model assessed as mortality of host at 5 mg/kg, iv as single dose relative to control; format: functional; outline: as §1
Staphylococcus aureus [3] = experiment: Antimicrobial activity against Staphylococcus aureus MRSA08-12 in peritonitis mouse model assessed as mortality of host at 1.25 mg/kg, iv as single dose relative to control; format: functional; outline: as §1
[4] = Fraction unbound in CD1 mouse plasma at 2 uM by equilibrium dialysis; format: ADME, cell-free
Outline: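 Pooled CD-1 mouse plasma spiked to 2 µM final, equilibrium dialysis in triplicate against 100 mM PBS pH 7.4, 4 h at 37 °C with rotation; matrix-matched samples acetonitrile-precipitated, LC-MS/MS with internal standards. Unbound = free/total ×100; recovery = (free+total)/pre-dialysis ×100.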

hERG (KCNH2) [5] = target: T1, hERG (KCNH2) (Homo sapiens, UniProt Q12809); experiment: Inhibition of human ERG at 1 uM
T1 sequence (Q12809 whole entry): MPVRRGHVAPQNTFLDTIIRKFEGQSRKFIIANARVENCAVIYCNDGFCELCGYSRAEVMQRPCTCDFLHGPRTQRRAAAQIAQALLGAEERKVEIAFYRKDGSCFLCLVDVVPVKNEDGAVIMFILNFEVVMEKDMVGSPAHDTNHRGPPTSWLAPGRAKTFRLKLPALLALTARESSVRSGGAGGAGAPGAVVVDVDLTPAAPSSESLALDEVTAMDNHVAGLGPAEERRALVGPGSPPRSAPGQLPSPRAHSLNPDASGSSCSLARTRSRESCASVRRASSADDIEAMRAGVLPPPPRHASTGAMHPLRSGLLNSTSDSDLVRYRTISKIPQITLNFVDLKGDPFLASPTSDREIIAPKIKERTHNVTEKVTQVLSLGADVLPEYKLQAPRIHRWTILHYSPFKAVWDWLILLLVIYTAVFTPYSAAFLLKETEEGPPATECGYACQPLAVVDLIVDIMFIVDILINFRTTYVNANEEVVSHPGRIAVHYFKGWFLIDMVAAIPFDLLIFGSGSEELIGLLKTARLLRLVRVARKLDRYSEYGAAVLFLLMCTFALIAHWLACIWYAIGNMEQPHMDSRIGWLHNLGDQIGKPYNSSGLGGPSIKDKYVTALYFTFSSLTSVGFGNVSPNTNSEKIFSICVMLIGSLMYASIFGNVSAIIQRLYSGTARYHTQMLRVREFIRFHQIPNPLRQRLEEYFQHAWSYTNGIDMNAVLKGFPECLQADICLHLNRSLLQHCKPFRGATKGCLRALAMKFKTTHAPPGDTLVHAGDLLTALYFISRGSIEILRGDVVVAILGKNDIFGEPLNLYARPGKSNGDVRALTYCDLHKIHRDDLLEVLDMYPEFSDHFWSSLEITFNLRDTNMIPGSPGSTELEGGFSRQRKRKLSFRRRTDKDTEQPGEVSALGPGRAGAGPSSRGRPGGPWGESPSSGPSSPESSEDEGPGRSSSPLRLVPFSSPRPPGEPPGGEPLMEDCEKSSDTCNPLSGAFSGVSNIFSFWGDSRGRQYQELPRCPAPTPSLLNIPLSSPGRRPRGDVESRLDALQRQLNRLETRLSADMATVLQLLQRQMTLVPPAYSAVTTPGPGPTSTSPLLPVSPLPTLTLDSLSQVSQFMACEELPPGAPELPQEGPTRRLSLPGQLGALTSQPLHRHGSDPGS

Mus musculus [6] = experiment: Acute toxicity in KM mouse assessed as abnormal behaviour at 100 mg/kg, iv measured for 14 days; format: organism-based; design: dose 100 mg/kg, route intravenous; conditions: in vivo, 336 h
Outline: (§2)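 Outbred KM mice (SPF, 20–25 g; nine male, ten female) given a single tail-vein injection of 100 or 250 mg/kg in PBS pH 6.5 with 20% DMSO over about 60 s. Behaviour, weight, coat colour, anal temperature, food and water intake, and urine and stool weight followed for 14 days. On day 14, gross necropsy of skin, lungs, heart, liver, kidneys and spleen.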

Mus musculus [7] = experiment: Acute toxicity in KM mouse assessed as skin abnormality at 250 mg/kg, iv measured for 14 days by necropsy; format: organism-based; design: dose 250 mg/kg, route intravenous; conditions: in vivo, 336 h; outline: as §2
Mus musculus [8] = experiment: Acute toxicity in KM mouse assessed as lung abnormality at 250 mg/kg, iv measured for 14 days by necropsy; format: organism-based; design: dose 250 mg/kg, route intravenous; conditions: in vivo, 336 h; outline: as §2
Mus musculus [9] = experiment: Acute toxicity in KM mouse assessed as liver abnormality at 250 mg/kg, iv measured for 14 days by necropsy; format: organism-based; design: dose 250 mg/kg, route intravenous; conditions: in vivo, 336 h; outline: as §2
Mus musculus [10] = experiment: Acute toxicity in KM mouse assessed as spleen abnormality at 250 mg/kg, iv measured for 14 days by necropsy; format: organism-based; design: dose 250 mg/kg, route intravenous; conditions: in vivo, 336 h; outline: as §2
Staphylococcus aureus [11] = experiment: Antimicrobial activity against methicillin-susceptible Staphylococcus aureus after 24 hrs by broth microdilution method; format: functional
Outline: (§3)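 Broth microdilution following NCCLS M7-A4; ATCC strains and clinical isolates from a provincial hospital.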

Staphylococcus aureus [12] = experiment: Antimicrobial activity against methicillin-resistant Staphylococcus aureus after 24 hrs by broth microdilution method; format: functional
Outline: (§4)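 Broth microdilution following NCCLS M7-A4, using ATCC strains and clinical isolates from a provincial hospital.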

Escherichia coli [13] = experiment: Antimicrobial activity against Escherichia coli isolate 1 after 24 hrs by broth microdilution method; format: functional; conditions: isolate 1, 24 h; outline: as §3
Escherichia coli [14] = experiment: Antimicrobial activity against Escherichia coli isolate 2 after 24 hrs by broth microdilution method; format: functional; conditions: isolate 2, 24 h; outline: as §3
Staphylococcus aureus [15] = experiment: Antimicrobial activity against Staphylococcus aureus OXFORD after 24 hrs by broth microdilution method; format: functional; outline: as §4
Enterococcus faecalis = experiment: Antimicrobial activity against Enterococcus faecalis Isolate 1 after 24 hrs by broth microdilution method; format: functional; conditions: Isolate 1, 24 h; outline: as §3
Enterococcus faecium = experiment: Antimicrobial activity against Enterococcus faecium X7501 after 24 hrs by broth microdilution method; format: functional; conditions: X7501, 24 h; outline: as §3
Haemophilus influenzae [16] = experiment: Antimicrobial activity against Haemophilus influenzae Q1 after 24 hrs by broth microdilution method; format: functional; conditions: Q1, 24 h; outline: as §3
Haemophilus influenzae [17] = experiment: Antimicrobial activity against AcrA-deficient Haemophilus influenzae H128 after 24 hrs by broth microdilution method; format: functional; conditions: H128, 24 h; outline: as §3
Streptococcus pyogenes = experiment: Antimicrobial activity against Streptococcus pyogenes 1307006P after 24 hrs by broth microdilution method; format: functional; outline: as §3
Staphylococcus aureus [18] = experiment: Antimicrobial activity against Staphylococcus aureus ATCC 29213 after 24 hrs by broth microdilution method; format: functional; conditions: ATCC 29213, 24 h; outline: as §3
Staphylococcus aureus [19] = experiment: Antimicrobial activity against Staphylococcus aureus isolate A53 after 24 hrs by broth microdilution method; format: functional; conditions: isolate A53, 24 h; outline: as §4
Staphylococcus aureus [20] = experiment: Antimicrobial activity against Staphylococcus aureus isolate CL 939 after 24 hrs by broth microdilution method; format: functional; conditions: isolate CL 939, 24 h; outline: as §4
Staphylococcus aureus [21] = experiment: Antimicrobial activity against Staphylococcus aureus isolate Ealing 23 after 24 hrs by broth microdilution method; format: functional; conditions: isolate Ealing 23, 24 h; outline: as §4
Staphylococcus aureus [22] = experiment: Antimicrobial activity against Staphylococcus aureus isolate Ealing 32 after 24 hrs by broth microdilution method; format: functional; conditions: isolate Ealing 32, 24 h; outline: as §3
Staphylococcus aureus [23] = experiment: Antimicrobial activity against Staphylococcus aureus isolate RUSSELL after 24 hrs by broth microdilution method; format: functional; outline: as §4
Staphylococcus aureus [24] = experiment: Antimicrobial activity against Staphylococcus aureus isolate CL 1033 after 24 hrs by broth microdilution method; format: functional; conditions: isolate CL 1033, 24 h; outline: as §3
Staphylococcus aureus [25] = experiment: Antimicrobial activity against Staphylococcus aureus isolate MN 1255 after 24 hrs by broth microdilution method; format: functional; conditions: isolate MN 1255, 24 h; outline: as §3
Staphylococcus aureus [26] = experiment: Antimicrobial activity against Staphylococcus aureus isolate OGA833 after 24 hrs by broth microdilution method; format: functional; conditions: isolate OGA833, 24 h; outline: as §3
Staphylococcus aureus [27] = experiment: Antimicrobial activity against Staphylococcus aureus isolate PAV 5 after 24 hrs by broth microdilution method; format: functional; conditions: isolate PAV 5, 24 h; outline: as §3
Staphylococcus aureus [28] = experiment: Antimicrobial activity against Staphylococcus aureus isolate 306 after 24 hrs by broth microdilution method; format: functional; conditions: isolate 306, 24 h; outline: as §3
Staphylococcus aureus [29] = experiment: Antimicrobial activity against Staphylococcus aureus isolate 934335 after 24 hrs by broth microdilution method; format: functional; conditions: isolate 934335, 24 h; outline: as §3
[30] = AUC (0 to infinity) in Sprague-Dawley rat at 5 mg/kg, iv; format: ADME, organism-based; design: time infinity, dose 5 mg/kg, route intravenous; conditions: plasma
[31] = Cmax in Sprague-Dawley rat at 25 mg/kg, po; format: ADME, organism-based; design: dose 25 mg/kg, route oral; conditions: in vivo
[32] = Tmax in Sprague-Dawley rat at 25 mg/kg, po; format: ADME, organism-based; design: dose 25 mg/kg, route oral; conditions: in vivo
[33] = Half life in Sprague-Dawley rat at 25 mg/kg, po; format: ADME, organism-based; design: dose 25 mg/kg, route oral; conditions: in vivo
[34] = AUC (0 to t) in Sprague-Dawley rat at 25 mg/kg, po; format: ADME, organism-based; design: dose 25 mg/kg, route oral; conditions: plasma
[35] = Mean residence time (0 to t) in Sprague-Dawley rat at 25 mg/kg, po; format: ADME, organism-based; design: dose 25 mg/kg, route oral; conditions: in vivo
hERG (KCNH2) [36] = target: T1, hERG (KCNH2); experiment: Inhibition of human ERG at 10 uM
[37] = Stability of the compound in artificial intestinal juice measured every 2 hrs for 12 hrs by HPLC analysis; format: physicochemical; conditions: simulated gi fluid

CCCC[C@H](CN(O)C=O)C(=O)N1CC=C[C@H]1C(=O)Nc1ccc(F)c[n+]1[O-]
mortality at 10 mg/kg (Staphylococcus aureus [1]): 30% | mortality at 5 mg/kg (Staphylococcus aureus [2]): 60% | mortality at 1.25 mg/kg (Staphylococcus aureus [3]): 100% | fraction unbound at 2 µM [4]: 0.467 | inhibition at 1 µM (hERG (KCNH2) [5]): 4.55% | Activity (Mus musculus [6]): Non-toxic | Activity (Mus musculus [7]): Non-toxic | Activity (Mus musculus [8]): Non-toxic | Activity (Mus musculus [9]): Non-toxic | Activity (Mus musculus [10]): Non-toxic | MIC (Staphylococcus aureus [11]): 1 µg/mL (≈ 2.54 µM) | MIC (Staphylococcus aureus [12]): 0.5 µg/mL (≈ 1.27 µM) | MIC (Escherichia coli [13]): > 64 µg/mL | MIC (Escherichia coli [14]): 64 µg/mL (≈ 162 µM) | MIC (Staphylococcus aureus [15]): 0.5 µg/mL (≈ 1.27 µM) | MIC (Enterococcus faecalis): 4 µg/mL (≈ 10.1 µM) | MIC (Enterococcus faecium): 2 µg/mL (≈ 5.07 µM) | MIC (Haemophilus influenzae [16]): 1 µg/mL (≈ 2.54 µM) | MIC (Haemophilus influenzae [17]): ≤ 0.06 µg/mL | MIC (Streptococcus pyogenes): 2 µg/mL (≈ 5.07 µM) | MIC (Staphylococcus aureus [18]): 1 µg/mL (≈ 2.54 µM) | MIC (Staphylococcus aureus [19]): 0.5 µg/mL (≈ 1.27 µM) | MIC (Staphylococcus aureus [20]): 0.125 µg/mL (≈ 0.317 µM) | MIC (Staphylococcus aureus [21]): 0.5 µg/mL (≈ 1.27 µM) | MIC (Staphylococcus aureus [22]): 0.25 µg/mL (≈ 0.634 µM) | MIC (Staphylococcus aureus [23]): 0.5 µg/mL (≈ 1.27 µM) | MIC (Staphylococcus aureus [24]): 1 µg/mL (≈ 2.54 µM) | MIC (Staphylococcus aureus [25]): 0.25 µg/mL (≈ 0.634 µM) | MIC (Staphylococcus aureus [26]): 0.5 µg/mL (≈ 1.27 µM) | MIC (Staphylococcus aureus [27]): 1 µg/mL (≈ 2.54 µM) | MIC (Staphylococcus aureus [28]): 2 µg/mL (≈ 5.07 µM) | MIC (Staphylococcus aureus [29]): 0.25 µg/mL (≈ 0.634 µM) | AUC(0-inf) [30]: 1960 ng·h/mL | Cmax [31]: 1390 ng/mL | Tmax [32]: 0.688 h | half-life [33]: 1.82 h | AUC(0-t) [34]: 3320 ng·h/mL | MRT last [35]: 2.34 h | inhibition at 10 µM (hERG (KCNH2) [36]): 6.71% | Stability [37]: Stable

Reference: ChEMBL document CHEMBL3352487, “Synthesis, antibacterial activity, and biological evaluation of formyl hydroxyamino derivatives as novel potent peptide deformylase inhibitors against drug-resistant bacteria” (Eur J Med Chem, 2014)
